Measurements as given in paper PMC4467529 (Bioorganic & medicinal chemistry, 2015).
Entries after “also recorded” stand apart in the source; their conditions may differ.

Columns and labels:
[1] = In vitro cytotoxicity, Neutral Red assay; assay type: cell-based; conditions: human, KB oral epidermal carcinoma cells
Method in brief: (§1)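 Cells grown in RPMI-1640 with 10% bovine calf serum and amikacin (60 mg/L), 37°C, 5% CO₂, 95% humidity. Seeded at 25,000 cells/well, grown 24 h. Test samples diluted in serum-free medium, exposure 48 h. Viable cells counted by Neutral Red uptake; % viability loss against vehicle control. IC50 from dose curves, triplicate, means reported.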

[2] = In vitro cytotoxicity, Neutral Red assay; assay type: cell-based; conditions: African green monkey, Vero cells (kidney fibroblasts)
Method in brief: (§2)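 Cells were kept in RPMI-1640 with 10% bovine calf serum and amikacin 60 mg/L at 37 °C, 5% CO₂. They were seeded at 25,000 cells/well and grown 24 h, then exposed 48 h to test compound diluted in serum-free medium, tested up to 25 μg/ml. Viability was read by Neutral Red, as % decrease versus vehicle. IC50 came from dose curves, in triplicate, with doxorubicin as reference.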

[3] = In vitro cytotoxicity, Neutral Red assay; assay type: cell-based; conditions: pig, LLC-PK11 pig kidney epithelial cells
Method in brief: as §2

[4] = In vitro cytotoxicity, Neutral Red assay; assay type: cell-based; conditions: human, SK-MEL malignant melanoma cells
Method in brief: as §2

[5] = system: rat paw edema; experiment: Carrageenan-induced rat paw edema assay; assay type: in vivo; conditions: for in vivo anti-inflammatory activity (in words): rat paw edema, compared to ketorolac; for Edema thickness ±SEM, 1h / Edema thickness ±SEM, 2h / Edema thickness ±SEM, 3h / Edema thickness ±SEM, 4h: rat, 30 mg/kg intraperitoneally; for Edema thickness ±SEM, 1h: 1h after induction; for Edema thickness ±SEM, 2h: 2h after induction; for Edema thickness ±SEM, 3h: 3h after induction; for Edema thickness ±SEM, 4h: 4h after induction
Method in brief: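 Adult albino rats of both sexes (120–150 g), pre-hydrated with 3 ml water by gavage, in groups of five. Test compound or ketorolac tromethamine was suspended in distilled water with a few drops of Tween 80 and given i.p. 1 h before 1% carrageenan s.c. into the right hind subplantar paw. Controls got saline/Tween 80.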

[6] = In vitro cytotoxicity, Neutral Red assay; assay type: cell-based; conditions: human, SK-OV-3 ovary carcinoma cells
Method in brief: as §1

| Structure (SMILES) | IC50 at 48 h [1] [µg/mL] | IC50 at 48 h [2] [µg/mL] | IC50 at 48 h [3] [µg/mL] | IC50 at 48 h [4] [µg/mL] | in vivo anti-inflammatory activity (in words) [5] | Edema thickness ±SEM, 1h [5] | Edema thickness ±SEM, 2h [5] | Edema thickness ±SEM, 3h [5] | Edema thickness ±SEM, 4h [5] | IC50 at 48 h [6] [µg/mL] |
| --- | --- | --- | --- | --- | --- | --- | --- | --- | --- | --- |
| O=c1sc2ccccc2n1CCCCCN1CCN(CCCCCn2c(=O)sc3ccccc32)CC1 [Compound 3h, 3,3′-(piperazine-1,4-diylbis(pentane-5,1-diyl))bis(benzo[d]thiazol-2(3H)-one)] | > 25 | > 25 | > 25 |  |  |  |  |  |  |  |
| O=c1sc2ccccc2n1CCCCCCN1CCN(CCCCCCn2c(=O)sc3ccccc32)CC1 [Compound 3j, 3,3′-(piperazine-1,4-diylbis(hexane-6,1-diyl))bis(benzo[d]thiaazol-2(3H)-one)] |  | > 25 | > 25 | > 25 | significant anti-inflammatory and analgesic activity; also recorded: moderate activities compared to ketorolac | 95.50 ± 1.02 ×10^−2 mm | 97.24 ± 2.35 ×10^−2 mm | 101.6 ± 1.68 ×10^−2 mm | 123.5 ± 1.13 ×10^−2 mm |  |
| O=c1sc2ccccc2n1CCCCCN1CCN(CCCn2c(=O)sc3ccccc32)CC1 [Compound 5l, 3-(3-(4-(5-(2-oxobenzo[d]thiazol-3(2H)-yl)pentyl)piperazin-1-yl)propyl)benzo[d]thiazol-2(3H)-one] | > 25 | > 25 | > 25 |  |  |  |  |  |  | > 25 |
| O=c1sc2ccccc2n1CCCCCN1CCN(CCCCn2c(=O)sc3ccccc32)CC1 [Compound 5p, 3-(5-(4-(4-(2-oxobenzo[d]thiazol-3(2H)-yl)butyl)piperazin-1-yl)pentyl)benzo[d]thiazol-2(3H)-one] | > 25 | > 25 | > 25 |  |  |  |  |  |  | > 25 |
| O=c1sc2ccccc2n1CCCCCCN1CCN(CCCCn2c(=O)sc3ccccc32)CC1 [Compound 5r, 3-(6-(4-(4-(2-oxobenzo[d]thiazol-3(2H)-yl)butyl)piperazin-1-yl)hexyl)benzo[d]thiazol-2(3H)-one] |  | > 25 | > 25 |  |  |  |  |  |  | > 25 |
| O=c1oc2ccccc2n1CCCCCCN1CCN(CCCCCn2c(=O)oc3ccccc32)CC1 [Compound 5s, 3-(5-(4-(6-(2-oxobenzo[d]oxazol-3(2H)-yl)hexyl)piperazin-1-yl)pentyl)benzo[d]oxazol-2(3H)-one] | > 25 | > 25 | > 25 |  |  |  |  |  |  | > 25 |
| O=c1sc2ccccc2n1CCCCCCN1CCN(CCCCCn2c(=O)sc3ccccc32)CC1 [Compound 5t, 3-(5-(4-(6-(2-oxobenzo[d]thiazol-3(2H)-yl)hexyl)piperazin-1-yl)pentyl)benzo[d]thiazol-2(3H)-one] | > 25 |  | > 25 | > 25 | significant anti-inflammatory and analgesic activity; also recorded: moderate activities compared to ketorolac | 93.01 ± 1.93 ×10^−2 mm | 91.57 ± 2.63 ×10^−2 mm | 109.24 ± 1.36 ×10^−2 mm | 127.34 ± 1.87 ×10^−2 mm |  |
| c1ccc2oc(SCCCCN3CCN(CCCCSc4nc5ccccc5o4)CC3)nc2c1 [Compound 8a, 1,4-bis(4-(benzo[d]oxazol-2-ylthio)butyl)piperazine] |  | > 25 |  |  |  |  |  |  |  | > 25 |
| O=C(c1ccccc1)c1ccc2n1CCC2C(=O)O (stereo not shown) [Ketorolac, ketorolac tromethamine, reference compound] |  |  |  |  |  | 41.6 ± 2.02 ×10^−2 mm | 40.2 ± 2.82 ×10^−2 mm | 41.2 ± 2.06 ×10^−2 mm | 40.4 ± 1.52 ×10^−2 mm |  |
